Reference: PubChem BioAssay AID504513 (The Scripps Research Institute Molecular Screening Center, 2011)
Active and inactive are the calls of the source.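 Rule for the calls: active = PAFAH2 inhibition at least 50% at 0.2 µM with under 50% on each related off-target enzyme; inactive = the rest, including PAFAH2 hits that also hit off-targets.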

Columns and labels:
Test in all cases: competitive ABPP of PAFAH2 versus anti-target hydrolases – cell lysate, fluorescence, gel-based ABPP, BW5147 T-cell proteome, powder samples, late-stage follow-up (AID 504513);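 note: 0% = DMSO-only band intensity and 100% = blank gel background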
APEH = details: BW5147 mouse T-cell proteome, FP-Rh gel ABPP, stronger effect = higher value
How it was run: (§1)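 assay system = mouse BW5147 T-cell soluble lysate | amount = 1 mg/mL soluble protein | schedule = compound pretreatment 30 min, then 30 min probe labelling at 25 °C | measured by = in-gel fluorescence of probe-labelled bands, integrated optical density | evaluation = percent band labelling lost versus DMSO control | control set = DMSO-only sample as high, blank gel area as low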

LYPLA1 = details: BW5147 mouse T-cell proteome, FP-Rh gel ABPP, stronger effect = higher value
How it was run: as §1

[1] = target: Platelet-activating factor acetylhydrolase 2, cytoplasmic (Mus musculus) (UniProt Q8VDG7); details: FP-Rh gel ABPP, stronger effect = higher value
How it was run: as §1

ESD = details: BW5147 mouse T-cell proteome, FP-Rh gel ABPP, stronger effect = higher value
How it was run: as §1

ABHD11 = details: BW5147 mouse T-cell proteome, FP-Rh gel ABPP, stronger effect = higher value
How it was run: as §1

Chain of Platelet-activating factor acetylhydrolase 2, cytoplasmic (Mus musculus) (Q8VDG7 whole entry, looked up): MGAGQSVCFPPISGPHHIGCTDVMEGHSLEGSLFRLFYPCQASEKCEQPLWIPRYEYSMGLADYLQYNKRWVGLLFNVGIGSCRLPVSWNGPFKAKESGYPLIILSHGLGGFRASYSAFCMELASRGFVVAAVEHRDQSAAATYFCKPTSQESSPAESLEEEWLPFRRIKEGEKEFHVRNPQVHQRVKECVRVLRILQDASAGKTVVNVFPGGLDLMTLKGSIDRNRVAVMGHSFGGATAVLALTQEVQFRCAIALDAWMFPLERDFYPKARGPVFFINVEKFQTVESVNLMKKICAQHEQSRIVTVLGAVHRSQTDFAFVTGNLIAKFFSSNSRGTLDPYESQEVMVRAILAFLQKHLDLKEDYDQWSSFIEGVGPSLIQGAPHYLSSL

inhibition (APEH; at 1 µM): 0% (inactive)
inhibition (APEH; inhibition, at 0.02 µM): 0%
inhibition (APEH; inhibition, at 0.2 µM): 0%
inhibition (LYPLA1; at 1 µM): 0% (inactive)
inhibition (LYPLA1; inhibition, at 0.02 µM): 0%
inhibition (LYPLA1; inhibition, at 0.2 µM): 0%
inhibition ([1]; PAFAH2, at 1 µM): 100% (inactive)
inhibition ([1]; PAFAH2, inhibition, at 0.02 µM): 0%
inhibition ([1]; PAFAH2, inhibition, at 0.2 µM): 0%
inhibition (ESD; at 1 µM): 0% (inactive)
inhibition (ESD; inhibition, at 0.02 µM): 0%
inhibition (ESD; inhibition, at 0.2 µM): 0%
inhibition (ABHD11; at 1 µM): 100%
inhibition (ABHD11; inhibition, at 0.02 µM): 0%
inhibition (ABHD11; inhibition, at 0.2 µM): 50%
Compound: O=C(N1CCOCC1)n1ccnn1
